In ChEMBL document CHEMBL1157691, “Synthesis and antiproliferative evaluations of certain 2-phenylvinylquinoline (2-styrylquinoline) and 2-furanylvinylquinoline derivatives” (Bioorg Med Chem, 2010) one finds viability, IC50 and GI50 data, which are given here for 24 compounds.

Assay [1] concerns MCF7. The assay can be described thus: Antiproliferative activity against human MCF7 cells assessed as cell survival at 4 ug/mL after 72 hrs by MTS assay relative to control. The following applies: MCF7, 72 h, read-out: Survival. The format is functional. In a few lines: (§1)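 Log-phase cells seeded at 5000 cells/mL/well in 24-well format. They were then exposed to test agents at a single concentration of 4.0 μg/mL for 72 h. Growth and viability were read by MTS assay.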

The subject of a further assay is SF-268. The assay can be described thus: Antiproliferative activity against human SF268 cells assessed as cell survival at 4 ug/mL after 72 hrs by MTS assay relative to control. The format is functional. The conditions noted are these: SF-268, 72 h, read-out: Survival. A digest of the protocol:
as §1

Another assay relates to NCI-H460. The assay can be described thus: Antiproliferative activity against human NCI-H460 cells assessed as cell survival at 4 ug/mL after 72 hrs by MTS assay relative to control. The class given is functional. The conditions noted are these: NCI-H460, 72 h, read-out: Survival. In a few lines:
as §1

For assay [2], the system named is MCF7. The assay can be described thus: Antiproliferative activity against human MCF7 cells after 48 hrs by ATPlite assay. The class given is functional, cell-based. The conditions noted are these: MCF7, 48 h.
In a further assay the test system is PC-3. The assay can be described thus: Antiproliferative activity against human PC3 cells after 48 hrs by ATPlite assay. The class given is functional, cell-based. The conditions noted are these: PC-3, 48 h.
The next assay deals with LNCaP. In words: Antiproliferative activity against human LNCAP cells after 48 hrs by ATPlite assay. The class given is functional, cell-based.
The nature of assay [3]: Growth inhibition of human NCI60 cells. The class given is functional.

On to `Oc1ccc(/C=C/c2ccc3cccc(O)c3n2)cc1`, for which the viability at 4 µg/mL amounted to 108% in the assay with MCF7 [1], 78% in the assay on SF-268 and 52% with NCI-H460.
Take `Oc1cccc2ccc(/C=C/c3ccco3)nc12`: the viability at 4 µg/mL was determined as 110% with MCF7 [1], 76% in the assay with SF-268 and 70% in the assay on NCI-H460.
Taken in the same sequence, the figures for `Oc1cccc(/C=C/c2ccc3cccc(O)c3n2)c1O` were 95%, 52% and 53%.
Turning to `CC(=O)c1ccc(Nc2cc(/C=C/c3ccc([N+](=O)[O-])o3)nc3ccccc23)cc1`, the viability at 4 µg/mL with MCF7 [1], with SF-268 and in the assay on NCI-H460 was under 20% in each case. In addition, the values for the IC50 in the assay on MCF7 [2], in the assay on PC-3 and in the assay with LNCaP were 0.43 µM, 0.45 µM and 4.12 µM, respectively.
For the compound `CC(=O)c1ccc(Nc2cc(/C=C/c3ccccc3)nc3ccccc23)cc1`, the viability at 4 µg/mL was found to be 83% in the assay on MCF7 [1], 107% in the assay on SF-268 and 52% in the assay on NCI-H460.
For `C/C(=N\O)c1ccc(Nc2cc(/C=C/c3ccc([N+](=O)[O-])o3)nc3ccccc23)cc1`, the viability at 4 µg/mL in the assay on MCF7 [1], in the assay with SF-268 and in the assay on NCI-H460 was under 20% throughout. The IC50 in the assay with MCF7 [2] was found to be 0.25 µM; with PC-3 it was 0.19 µM; with LNCaP, 0.95 µM.
For `CO/N=C(\C)c1ccc(Nc2cc(/C=C/c3ccc([N+](=O)[O-])o3)nc3ccccc23)cc1`, the viability at 4 µg/mL in the assay with MCF7 [1], in the assay with SF-268 and in the assay on NCI-H460 was under 20% in each case. Moreover, the IC50 in the assay on MCF7 [2] was 0.4 µM; with PC-3 it was 0.52 µM; in the assay with LNCaP, 1.04 µM.
`COc1cccc2c(Nc3ccc(C(C)=O)cc3)cc(/C=C/c3ccccc3)nc12`: the viability at 4 µg/mL is 95% in the assay with MCF7 [1], 114% in the assay on SF-268 and 75% in the assay on NCI-H460.
In the case of `C/C(=N/O)c1ccc(Nc2cc(/C=C/c3ccccc3)nc3ccccc23)cc1`, the viability at 4 µg/mL in the assay on MCF7 [1] was 54%; in the assay on SF-268, 90%; with NCI-H460 it was 67%.
In the case of `CO/N=C(/C)c1ccc(Nc2cc(/C=C/c3ccccc3)nc3ccccc23)cc1`, the viability at 4 µg/mL with MCF7 [1] turned out to be 108%; in the assay on SF-268, 112%; in the assay on NCI-H460 it was 79%.
Taken in the same sequence, the figures for `Oc1cccc2ccc(/C=C/c3ccc(F)cc3)nc12` were 103%, 82% and 66%.
Regarding `COc1cccc2c(Nc3ccc(/C(C)=N\O)cc3)cc(/C=C/c3ccccc3)nc12`, the results for the viability at 4 µg/mL in the assay with MCF7 [1], in the assay with SF-268 and with NCI-H460 were 40%, 63% and under 20%, respectively.
Taken in the same sequence, the figures for `CO/N=C(/C)c1ccc(Nc2cc(/C=C/c3ccccc3)nc3c(OC)cccc23)cc1` were 97%, 97% and 87%.
Taken in the same sequence, the figures for `N#Cc1ccc(/C=C/c2ccc3cccc(O)c3n2)cc1` were 107%, 90% and 66%.
The corresponding values for `Oc1cc(/C=C/c2ccccc2)nc2ccccc12` are 119%, 120% and 118%.
With `Clc1cc(/C=C/c2ccccc2)nc2ccccc12`, the viability at 4 µg/mL amounted to 120% in the assay with MCF7 [1], 118% in the assay with SF-268 and 109% in the assay with NCI-H460.
Regarding `CC(=O)c1ccc(Nc2c3ccccc3nc3occc23)cc1`, in assay [3], the GI50 came to 0.025 µM.
Take `COc1cccc2c(Cl)cc(/C=C/c3ccccc3)nc12`: the viability at 4 µg/mL in the assay with MCF7 [1] was 99%; in the assay on SF-268 it was 81%; with NCI-H460, 109%.
The corresponding values for `O=[N+]([O-])c1ccc(/C=C/c2ccc3cccc(O)c3n2)cc1` are 89%, 77% and 52%.
The corresponding values for `COc1cccc2c(O)cc(/C=C/c3ccccc3)nc12` are 104%, 119% and 111%.
Take `Oc1cccc2ccc(/C=C/c3cccnc3)nc12`: the viability at 4 µg/mL in the assay on MCF7 [1] stood at 115%; with SF-268, 89%; in the assay on NCI-H460 it was 63%.
Taken in the same sequence, the figures for `Oc1cccc2ccc(/C=C/c3ccccc3)nc12` were 110%, 72% and 55%.
In turn, `COc1cc(NS(C)(=O)=O)ccc1Nc1c2ccccc2nc2ccccc12` [AMSACRINE] registered a GI50 in assay [3] of 0.44 µM. This lies in the sub-micromolar range.
The compound `COc1cccc2c1C(=O)c1c(O)c3c(c(O)c1C2=O)C[C@@](O)(C(C)=O)C[C@@H]3O[C@H]1C[C@H](N)[C@H](O)[C@H](C)O1` [DAUNORUBICIN] returned a GI50 in assay [3] of 0.044 µM. This GI50 is about 10-fold lower than that of the compound before.
